Assay results collected from several papers.
Protocols differ between the studies behind these lines.
ADRA1B: Alpha-1B adrenergic receptor (ADRA1B, Homo sapiens, UniProt P35368)
PARP3: Protein mono-ADP-ribosyltransferase PARP3 (PARP3, Homo sapiens, UniProt Q9Y6F1)
Mapk1: Mitogen-activated protein kinase 1 (Mapk1, Mus musculus, UniProt P63085)
Ptgs2: Prostaglandin G/H synthase 2 (Ptgs2, Mus musculus, UniProt Q05769)

| Compound | target | test | system | setting | inhibition [%] |
| --- | --- | --- | --- | --- | --- |
| CCN(CC)c1ccc(C2Nc3ccc(C(=O)c4ccccc4)cc3NC3=C2C(=O)CC(C)(C)C3)cc1 (stereo not drawn) | ADRA1B | ligand displacement, radioligand |  | 10 µM | -5 |
| COc1cc2c(cc1OC)-c1nnnn1CCC2 | PARP3 | enzyme activity, inhibitor |  | 10 µM | 45 |
| CCN(CC)CCNC(=O)c1c(C)[nH]c(/C=C2\C(=O)Nc3ccc(F)cc32)c1C | Mapk1 | enzyme activity, inhibitor |  | 10 µM | -14 |
| O=C1NCCCc2ccc(F)cc21 | PARP3 | enzyme activity, inhibitor |  | 10 µM | 63 |
| CC/C(=N\NC(=O)C(C)Nc1ccccc1)c1ccc(O)c(C)c1O (stereo not drawn) | cAMP-dependent protein kinase catalytic subunit gamma (PRKACG, Homo sapiens, UniProt P22612) | enzyme activity, inhibitor |  | 0.1 µM | 34.9 |
| Cn1cnc(Br)c1C1=CN(c2ncnc3[nH]cnc23)CCS1 | Myosin-IIIa (MYO3A, Homo sapiens, UniProt Q8NEV4) | enzyme activity, inhibitor, radiometric |  | 50 nM | 19.3 |
| O=C1N=C(N2CCCCN2)S/C1=C\c1ccc(F)cc1O | Corticotropin-releasing factor receptor 1 (CRHR1, Homo sapiens, UniProt P34998) | ligand displacement, radioligand |  | 10 µM | < 10 |
| CCN1CCN(Cc2ccc(NC(=O)c3ccc(C)c(Oc4ccnc5[nH]ccc45)c3)cc2C(F)(F)F)CC1 | Microtubule-associated serine/threonine-protein kinase 4 (MAST4, Homo sapiens, UniProt O15021) | target engagement in cells, inhibitor, chemoproteomics | Huh-7 | 10 µM | -28.8 |
| Ic1cccc2cnccc12 | PARP3 | enzyme activity, inhibitor |  | 10 µM | 7 |
| O=C(c1ccc(Cl)cc1)N(Cc1ccccc1)C1CCCCC1 | ADRA1B | cell-free assay |  | 10 µM | 11.3 |
| CCN(c1cc(C#CCN2CCOCC2)cc(C(=O)NCc2c(C)cc(C)[nH]c2=O)c1C)[C@H]1CC[C@H](N(C)CCOC)CC1 | Histone-lysine N-methyltransferase NSD3 (NSD3, Homo sapiens, UniProt Q9BZ95) | enzyme activity, inhibitor |  | 1 µM | 16 |
| O=C(O)Cc1ccccc1Nc1c(F)cccc1Cl | Ptgs2 | enzyme activity, inhibitor |  | 10 µM, with preincubation | 25 |
| Cc1ccc(Nc2nccc(N(C)c3ccc4c(C)n(C)nc4c3)n2)cc1S(N)(=O)=O | Mapk1 | enzyme activity, inhibitor |  | 10 µM | 3 |
| O=C1NCCCc2c(O)cccc21 | PARP3 | enzyme activity, inhibitor |  | 10 µM | 20 |
| N#Cc1cc(Cn2c(N3CCCC3)nc3ccccc32)ccc1F | ADRA1B | ligand displacement |  | 10 µM | -7.54 |
| Nc1ccc2c(c1)CCCn1nnnc1-2 | PARP3 | enzyme activity, inhibitor |  | 10 µM | 0 |
| CN(C)C1CCN(CC#Cc2nn(C3CCCC3)c3nc(NCc4ccccc4)ncc23)C1 (stereo not drawn) | Interleukin-1 receptor-associated kinase 1 (IRAK1, Homo sapiens, UniProt P51617) | enzyme activity, inhibitor, FRET |  | 1 µM | 13 |
| COc1ccc2c(c1)C(CC(=O)O)=C/C2=C\c1ccc(SC)cc1 | Ptgs2 | enzyme activity, inhibitor |  | 4 µM | 8 |
